Here are results for 61 compounds from ChEMBL document CHEMBL1240409, “Design, synthesis and evaluation of (E)-alpha-benzylthio chalcones as novel inhibitors of BCR-ABL kinase” (Bioorg Med Chem, 2010).

One test has as its system K562. Briefly: Growth inhibition of human K562 cells expressing p210Bcr/Abl after 96 hrs by trypan blue exclusion assay. Format: functional, cell-based. The settings on record: K562, 96 h. An outline of the steps:
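K562 cells were kept in RPMI with 10% FBS and penicillin–streptomycin at 37 °C under 5% CO2. Cells were seeded at 1 × 10^5 cells/mL with a range of compound concentrations, using DMSO as the negative control. After 96 h, viability was counted by Trypan blue exclusion and expressed as percent of DMSO control to derive GI50.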

The subject of the next test is DU-145. Briefly: Growth inhibition of human DU145 cells after 96 hrs by trypan blue exclusion assay. Format: functional. The settings on record: DU-145, 96 h.

Usually GI50 stands for the concentration that inhibits growth by half. Low readings indicate more potent growth inhibition, high ones less potent growth inhibition. `Cc1ccc(S/C(=C/c2ccc(N(C)C)cc2)C(=O)c2ccc(Cl)cc2)cc1`: the GI50 with K562 and in the test with DU-145 was over 100 µM throughout.

As for `O=C(/C(=C\c1ccc(Br)cc1)SCc1ccc(F)cc1)c1ccc(Cl)cc1`, the concentration for 50% growth inhibition (GI50) in the test with K562 worked out at 1 µM; with DU-145 it was 9 µM.

On to `COc1ccccc1/C=C(/SCc1ccc(Cl)c(Cl)c1)C(=O)c1ccc(Cl)cc1`, for which the concentration for 50% growth inhibition (GI50) with K562 and in the test on DU-145 was 10 µM throughout.

In the case of `Cc1ccsc1/C=C(\C(=O)c1ccc(Cl)cc1)S(=O)(=O)Cc1ccc(Cl)cc1`, the GI50 in the test on K562 and with DU-145 was 25 µM each time.

For `Cc1cc(C)cc(/C=C(/SCc2ccc(Cl)cc2)C(=O)c2ccc(Cl)cc2)c1`, the GI50 in the test on K562 and with DU-145 was 10 µM in each case.

With `O=C(/C(=C/c1ccc(Cl)cc1)Cc1ccc(Cl)cc1)c1ccc(Cl)cc1Cl`, the GI50 in the test with K562 turned out to be 1 µM; in the test with DU-145, 10 µM.

For the compound `Cc1ccc(S/C(=C/c2ccc(O)c([N+](=O)[O-])c2)C(=O)c2ccc(Cl)cc2)cc1`, the GI50 in the test with K562 came to 25 µM; in the test on DU-145, 10 µM.

As for `CC(=O)Nc1ccc(/C=C(/SCc2ccc(F)cc2)C(=O)c2ccc(C(=O)O)cc2)cc1[N+](=O)[O-]`, the GI50 was 1 µM in the test on K562 and 10 µM with DU-145.

As for `O=C(/C(=C\c1ccc(O)c(C(=O)O)c1)SCc1ccc(Br)cc1)c1ccc(Br)cc1`, the results for the GI50 with K562 and in the test on DU-145 were 25 µM and 10 µM, respectively.

As for `Cc1cc(C)cc(/C=C(/SCc2ccc(Br)cc2)C(=O)c2ccccc2Cl)c1`, the GI50 in the test on K562 and in the test on DU-145 was 10 µM in each case.

For `Cc1ccc(S(=O)(=O)/C(=C/c2ccc(C)s2)C(=O)c2ccc(Cl)cc2)cc1`, the GI50 was 25 µM in the test on K562 and 50 µM in the test on DU-145.

With `O=C(/C(=C\c1ccc(Br)cc1)S(=O)(=O)c1ccc(Br)cc1)c1ccccc1O`, the values for the GI50 in the test on K562 and in the test on DU-145 were 10 µM and over 100 µM, respectively.

With `Cc1cc(C)cc(/C=C(/Sc2ccc(Br)cc2)C(=O)c2ccc(Cl)cc2)c1`, the GI50 in the test on K562 was determined as 1 µM; in the test with DU-145 it was 10 µM.

In the case of `O=C(/C(=C\c1ccc(O)cc1O)Sc1ccccc1Br)c1ccc(Br)cc1`, the GI50 in the test with K562 and in the test with DU-145 was 50 µM each time.

Regarding `O=C(/C(=C\c1c(O)cc(O)cc1O)Sc1ccc(Br)cc1)c1ccc(Cl)cc1`, the concentration for 50% growth inhibition (GI50) in the test on K562 and in the test with DU-145 was 50 µM throughout.

As to `O=C(/C(=C\c1ccc([N+](=O)[O-])c(O)c1)Sc1c(F)c(F)c(F)c(F)c1F)c1ccc(Br)cc1`, the GI50 turned out to be 1 µM with K562 and 10 µM in the test with DU-145.

Take `Cc1ccc(S/C(=C/c2c[nH]c3ccc(Cl)cc23)C(=O)c2ccc(Cl)cc2)cc1`: the GI50 in the test on K562 and in the test with DU-145 was 1 µM each time.

Take `COc1ccccc1/C=C(\C(=O)c1ccc(Br)cc1)S(=O)(=O)c1ccc(C)cc1`: the GI50 in the test on K562 and with DU-145 was 1 µM throughout.

Regarding `COc1ccc(/C=C(\C(=O)c2ccc(Cl)cc2)S(=O)(=O)Cc2ccc(Cl)cc2)c(OC)c1OC`, the concentration for 50% growth inhibition (GI50) came out at 1 µM in the test with K562 and 10 µM in the test with DU-145.

Regarding `COc1ccc(/C=C(/SCc2ccc(F)cc2)C(=O)c2ccc(Br)cc2)cc1`, the results for the GI50 with K562 and in the test with DU-145 were 1 µM and 50 µM, respectively.

As for `O=C(/C(=C\c1ccc([N+](=O)[O-])c(O)c1)SCc1ccc(Br)cc1)C1CCNC1` (configuration not stated), the GI50 in the test on K562 and in the test with DU-145 was over 100 µM throughout.

Take `O=C(/C(=C\c1ccc(Cl)cc1)SCc1ccccc1Cl)c1ccc(Cl)cc1`: the results for the GI50 in the test with K562 and in the test with DU-145 were 1 µM and 12 µM, respectively.

As to `CCOc1ccc(/C=C(\C(=O)c2ccc(Cl)cc2)S(=O)(=O)Cc2ccc(F)cc2)cc1OC`, the 50% growth inhibitory concentration (GI50) was determined as 25 µM in the test on K562 and 50 µM in the test on DU-145.

Take `CCOc1ccc(/C=C(/SCc2ccc(F)cc2)C(=O)c2ccc(Br)cc2)cc1OC`: the GI50 in the test on K562 worked out at 1 µM; in the test with DU-145, 50 µM.

Consider `O=C(/C(=C\c1ccc(O)cc1)S(=O)(=O)Cc1ccc(F)cc1)c1ccc(Br)cc1`, for which the GI50 with K562 and with DU-145 was 10 µM throughout.

On to `O=C(O)c1cc(/C=C(/Sc2ccc(Br)cc2)C(=O)c2c(F)c(F)c(F)c(F)c2F)ccc1O`, for which the 50% growth inhibitory concentration (GI50) in the test with K562 and with DU-145 was 25 µM in each case.

For `CN(C)c1ccc(/C=C(/SCc2ccc(Cl)cc2Cl)C(=O)c2ccc(Cl)cc2)cc1`, the concentration for 50% growth inhibition (GI50) in the test on K562 was over 100 µM; in the test with DU-145, 50 µM.

With `Cc1ccc(S/C(=C/c2c[nH]c3ccc(Cl)cc23)C(=O)c2ccc(Br)cc2)cc1`, the GI50 in the test on K562 and with DU-145 was 1 µM each time.

With `O=C(/C(=C\c1ccc(F)c([N+](=O)[O-])c1)SCc1ccc(Br)cc1)c1ccc(Cl)c([N+](=O)[O-])c1`, the GI50 in the test with K562 and in the test with DU-145 was over 100 µM throughout.

With `Cc1ccc(S/C(=C/c2ccc(F)c(C)c2)C(=O)c2ccc(Br)cc2)cc1`, the values for the 50% growth inhibitory concentration (GI50) in the test on K562 and in the test on DU-145 were 1 µM and 25 µM, respectively.

Regarding `Cc1ccc(S/C(=C/c2ccc(Cl)cc2)C(=O)c2ccc(Cl)cc2)cc1`, the GI50 in the test with K562 was found to be 1 µM; in the test with DU-145 it was 10 µM.

Regarding `O=C(/C(=C\c1ccc(F)cc1F)S(=O)(=O)c1ccc(Cl)cc1)c1ccc(Br)cc1`, the GI50 in the test with K562 and in the test on DU-145 was 25 µM each time.

As for `O=C(O)c1ccc(C(=O)/C(=C\c2ccc(N3CCN(Cc4ccccc4)CC3)c([N+](=O)[O-])c2)SCc2ccc(F)cc2)cc1`, the GI50 in the test on K562 and in the test on DU-145 was 1 µM each time.

Turning to `COc1ccc(/C=C(\C(=O)c2ccc(Br)cc2)S(=O)(=O)Cc2ccc(Cl)cc2)cc1`, the values for the concentration for 50% growth inhibition (GI50) with K562 and in the test on DU-145 were 10 µM and 25 µM, respectively.

As for `O=C(/C(=C\c1ccc(O)c([N+](=O)[O-])c1)SCc1ccc(Br)cc1)c1ccc([N+](=O)[O-])cc1`, the GI50 in the test on K562 and in the test on DU-145 was 10 µM each time.

Take `O=C(/C(=C\c1ccc(Cl)cc1Cl)S(=O)(=O)c1ccc(Br)cc1)c1ccc(Br)cc1`: the GI50 in the test on K562 was 1 µM; with DU-145, 10 µM.

For `COc1ccc(/C=C(\C(=O)c2ccc(Br)cc2)S(=O)(=O)c2ccc(Br)cc2)c(F)c1`, the 50% growth inhibitory concentration (GI50) is 1 µM with K562 and 10 µM in the test with DU-145.

In the case of `Cc1ccc(CS(=O)(=O)/C(=C/c2c[nH]c3ccc(Br)cc23)C(=O)c2ccc(Cl)cc2)cc1`, the GI50 with K562 and in the test with DU-145 was 10 µM in each case.

For the compound `COc1cc(OC)c(/C=C(/SCc2ccc(Cl)cc2Cl)C(=O)c2ccc(Cl)cc2)c(OC)c1`, the concentration for 50% growth inhibition (GI50) was found to be 25 µM in the test on K562 and 1 µM in the test with DU-145.

`O=C(/C(=C\c1ccc(-c2ccccc2)s1)SCc1ccc(F)cc1)c1ccc(Br)cc1`: the GI50 in the test on K562 was 50 µM; in the test on DU-145 it was over 100 µM.

For the compound `O=C(/C(=C\c1ccc(OC(F)(F)F)cc1)Sc1ccc(Br)cc1)c1ccc(Br)cc1`, the GI50 stood at 1 µM in the test on K562 and 10 µM in the test with DU-145.

In the case of `Cc1cc(C)cc(/C=C(\C(=O)c2ccc(Br)cc2)S(=O)(=O)Cc2ccc(F)cc2)c1`, the GI50 in the test with K562 and in the test on DU-145 was 10 µM in each case.

Turning to `CN(C)c1ccc(/C=C(/SCc2ccc(Cl)cc2)C(=O)c2ccc([N+](=O)[O-])cc2)cc1`, the results for the GI50 with K562 and in the test with DU-145 were 50 µM and over 100 µM, respectively.

As to `COc1ccccc1/C=C(/SCc1ccc(Cl)cc1)C(=O)c1ccc(Br)cc1`, the GI50 with K562 was determined as 10 µM; in the test with DU-145, 1 µM.

For the compound `COc1cc(C(=O)/C(=C\c2ccc(O)c([N+](=O)[O-])c2)SCc2ccc(Br)cc2)cc(OC)c1OC`, the GI50 with K562 and in the test on DU-145 was 1 µM in each case.

As for `O=C(/C(=C\c1ccc(O)c([N+](=O)[O-])c1)SCc1ccc(Br)cc1)C1CCNC1` (configuration not stated), the GI50 in the test on K562 and in the test on DU-145 was over 100 µM throughout.

Take `O=C(/C(=C\c1ccccc1OCc1ccccc1)S(=O)(=O)Cc1ccc(F)cc1)c1ccc(Cl)cc1`: the 50% growth inhibitory concentration (GI50) was 1 µM in the test with K562 and 10 µM with DU-145.

Consider `CN(C)c1ccc(/C=C(/SCc2ccc(Cl)cc2)C(=O)c2ccc(C(=O)O)cc2)cc1`, for which the GI50 with K562 and in the test on DU-145 was 1 µM each time.

Regarding `Cc1ccc(S(=O)(=O)/C(=C/c2c(O)cc(O)cc2O)C(=O)c2ccc(Cl)cc2)cc1`, the GI50 with K562 and in the test on DU-145 was over 100 µM in each case.

For `O=C(/C(=C\c1ccc(Cl)cc1)Sc1ccc(Br)cc1)c1ccc(Br)cc1`, the concentration for 50% growth inhibition (GI50) in the test with K562 and in the test on DU-145 was 1 µM each time.

In the case of `Cc1ccc(S/C(=C/c2ccc(-c3ccccc3)cc2)C(=O)c2ccc(Br)cc2)cc1`, the GI50 was 25 µM in the test with K562 and 50 µM with DU-145.

On to `COc1ccccc1/C=C(\C(=O)c1ccc(Cl)cc1)S(=O)(=O)Cc1ccc(C)cc1`, for which the GI50 with K562 and in the test with DU-145 was 10 µM each time.

Consider `O=C(/C(=C\c1cc(Cl)c(O)c(Cl)c1)S(=O)(=O)Cc1ccc(Br)cc1)c1ccc(Br)cc1`, for which the GI50 with K562 and in the test on DU-145 was 25 µM each time.

Regarding `Cc1ccc(S(=O)(=O)/C(=C/c2cccs2)C(=O)c2ccc(Cl)cc2)cc1`, the values for the 50% growth inhibitory concentration (GI50) in the test on K562 and with DU-145 were 50 µM and 25 µM, respectively.

As for `COc1ccc(/C=C(\C(=O)c2ccc(Cl)cc2)S(=O)(=O)c2ccc(Br)cc2)cc1`, the GI50 in the test with K562 and in the test on DU-145 was 10 µM each time.

Consider `O=C(/C(=C\c1c[nH]c2ccc(Cl)cc12)SCc1ccc(F)cc1)c1ccc(Br)cc1`, for which the GI50 in the test with K562 and in the test on DU-145 was 1 µM in each case.

For the compound `COc1ccc(/C=C(/SCc2ccc(Cl)cc2)C(=O)c2ccc(Cl)cc2)cc1`, the GI50 was determined as 1 µM with K562 and 10 µM in the test on DU-145.

Turning to `COc1ccc(S(=O)(=O)/C(=C/c2ccccc2OCc2ccccc2)C(=O)c2ccc(Cl)cc2)cc1`, the GI50 in the test with K562 and with DU-145 was 1 µM in each case.

As for `COc1cc(OC)c(/C=C(\C(=O)c2ccc(Br)cc2)S(=O)(=O)Cc2ccc(Cl)cc2)c(OC)c1`, the GI50 in the test on K562 and in the test on DU-145 was 25 µM throughout.

`O=C(/C(=C\c1ccc(O)c([N+](=O)[O-])c1)SCc1ccc(Br)cc1)c1ccc(C(F)(F)F)cc1`: the GI50 in the test on K562 was 1 µM; in the test with DU-145, 10 µM.

For `COc1ccccc1/C=C(/Sc1ccc(C)cc1)C(=O)c1ccc(Br)cc1`, the 50% growth inhibitory concentration (GI50) was 1 µM with K562 and 9 µM in the test with DU-145.
